Laboratory results: ChEMBL document CHEMBL1137839, “Potent antitumor N-mustard derivatives of 9-anilinoacridine, synthesis and antitumor evaluation” (Bioorg Med Chem Lett, 2004)

How the values were obtained:
HCT-116 = assay: Concentration required for growth inhibition of human HCT116 colon tumor cell line […] was determined; assay type: functional, cell-based
Mus musculus [1] = assay: Average change in body weight of mice bearing human mammary carcinoma (MX-1) xenograft on 20th day of administration (dose = 1-2 mg/kg); assay type: functional
In short: (§1)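 Nude mice (n = 3) bearing human MX-1 mammary carcinoma xenografts (Day 0). Intravenous treatment started on D11, when tumors were 80–120 mm3, at 1–2 mg/kg on a Q3D × 7 schedule. Body weight was taken as total body weight minus tumor weight. Animals with excessive tumor burden (>3500 mm3) were sacrificed.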

[2] = Concentration required for growth inhibition of taxol resistant human lymphoblastic leukemic cell line (CCRF-CEM/taxol) was determined; assay type: functional, cell-based
In short: (§2)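 Drug-resistant human lymphoblastic leukemia sublines (vinblastine-resistant CCRF-CEM/VBL; taxol-resistant CCRF-CEM/taxol). Growth inhibition measured by XTT assay after 72 h incubation, reported as IC50.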

Mus musculus [3] = assay: Average change in body weight of mice bearing human mammary carcinoma (MX-1) xenograft on 17th day of administration (dose = 1-2 mg/kg); assay type: functional; in short: as §1
[4] = Average tumor size of human mammary carcinoma (MX-1) xenograft in mice on 17th day of administration (dose = 1-2 mg/kg); assay type: organism-based; conditions: mouse, in vivo
In short: (§3)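 Human MX-1 breast carcinoma xenografts in nude mice (n = 3) with tumors established on Day 0. Dosing was iv, 1–2 mg/kg Q3D × 7, beginning D11 at tumor size 80–120 mm3. Tumor size was tracked in mm3, and mice were sacrificed when tumors exceeded 3500 mm3.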

CCRF-CEM = assay: Concentration required for growth inhibition of human lymphoblastic leukemic cell line (CCRF-CEM) was determined; assay type: functional, cell-based
In short: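 Leukemic CCRF-CEM cells and their vinblastine-resistant (CCRF-CEM/VBL) and taxol-resistant (CCRF-CEM/taxol) sublines were incubated for 72 h. Growth inhibition was read by XTT assay and expressed as IC50. For the resistant sublines, fold resistance was calculated relative to the parent CCRF-CEM IC50.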

[5] = Concentration required for growth inhibition of vinblastine resistant human lymphoblastic leukemic cell line (CCRF-CEM/VBL) was determined; assay type: functional, cell-based; in short: as §2
A549 = assay: Concentration required for growth inhibition of […] was determined; assay type: functional, cell-based; conditions: Homo sapiens
[6] = Average tumor size of human mammary carcinoma (MX-1) xenograft in mice on 20th day of administration (dose = 1-2 mg/kg); assay type: organism-based; conditions: mouse, in vivo; in short: as §3
Mus musculus [7] = assay: Average change in body weight of mice bearing human mammary carcinoma (MX-1) xenograft on 14th day of administration (dose = 1-2 mg/kg); assay type: functional; in short: as §1
[8] = Average tumor size of human mammary carcinoma (MX-1) xenograft in mice on 23th day of administration (dose = 1-2 mg/kg); assay type: organism-based; conditions: mouse, in vivo; in short: as §3
Mus musculus [9] = assay: Average change in body weight of mice bearing human mammary carcinoma (MX-1) xenograft on 26th day of administration (dose = 1-2 mg/kg); assay type: functional; in short: as §1
Mus musculus [10] = assay: Average change in body weight of mice bearing human mammary carcinoma (MX-1) xenograft on 23th day of administration (dose = 1-2 mg/kg); assay type: functional; in short: as §1

IC50 (HCT-116)	IC50 (A549)	Structure (SMILES)	IC50 [2]	IC50 (CCRF-CEM)	IC50 [5]	other results
–	–	ClCCN(CCCl)CCOc1cccc(Nc2c3ccccc3nc3ccccc23)c1	–	90 nM	–	–
–	–	ClCCN(CCCl)CCOc1ccc(Nc2c3ccccc3nc3ccccc23)cc1	60 nM	20 nM	60 nM	–
–	–	Cc1cccc2c(Nc3ccc(OCCN(CCCl)CCCl)cc3)c3cccc(C(=O)NCCN(C)C)c3nc12	–	770 nM	–	–
–	47 nM	Nc1cc(CO)cc(Nc2c3ccccc3nc3ccccc23)c1	600 nM	750 nM	1600 nM	–
–	–	Cc1cccc2c(Nc3cccc(OCCN(CCCl)CCCl)c3)c3cccc(C(=O)NCCN(C)C)c3nc12	–	3 nM	–	–
2.6 nM	2.9 nM	CC(=O)O[C@H]1C(=O)[C@@]2(C)[C@H]([C@H](OC(=O)c3ccccc3)[C@]3(O)C[C@H](OC(=O)[C@H](O)[C@@H](NC(=O)c4ccccc4)c4ccccc4)C(C)=C1C3(C)C)[C@]1(OC(C)=O)CO[C@@H]1C[C@@H]2O [PACLITAXEL]	140 nM	1.5 nM	1620 nM	–
8.7 nM	9.9 nM	CC[C@]1(O)C[C@@H]2CN(CCc3c([nH]c4ccccc34)[C@@](C(=O)OC)(c3cc4c(cc3OC)N(C)[C@H]3[C@@](O)(C(=O)OC)[C@H](OC(C)=O)[C@]5(CC)C=CCN6CC[C@]43[C@@H]65)C2)C1 [VINBLASTINE]	29 nM	1.2 nM	540 nM	–

Structure (SMILES)	IC50 (HCT-116)	IC50 (A549)	IC50 [2]	IC50 (CCRF-CEM)	IC50 [5]	other results
OCc1cc(Nc2c3ccccc3nc3ccccc23)cc(OCCN(CCCl)CCCl)c1	5.5 nM	5.6 nM	30 nM	7 nM	7.5 nM	Weight (Mus musculus [1]): -3 g; Weight (Mus musculus [3]): -1.4 g; T/C [4]: 0.37; T/C [6]: 0.17; Weight (Mus musculus [7]): 1.2 g; T/C [8]: 0.14; Weight (Mus musculus [9]): -3.9 g; Weight (Mus musculus [10]): -3 g
